In the RNAGym collection of RNA variant scans (doi:10.1126/science.aae0568):
This sample holds only a part of the variants without activity.

B1: tRNA (parent)
chain: GUUCCGUUGGCGUAAUGGUAACGCGUCUCCCUCCUAAGGAGAAGACUGCGGGUUCGAGUCCCGUACGGAACG

Variants of: B1
Test: yeast fitness relative to wild type (ratio to wild type); higher = fitter; tRNA-Arg(CCU), competitive growth, 37 C, YPD
Summary of the method: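 Genotype frequency changes were the basis for Darwinian fitness relative to wild type. The frequencies came from 100-nucleotide paired-end sequencing of gene amplicons from the start population and each end population of pooled yeast strains with tRNA-Arg(CCU) gene variants at the native locus. Competition ran in YPD at 37°C for 24 hours in six replicates, genotypes needed ≥ 100 starting reads, and estimates < 0.5 were set to 0.5.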

Row | Variant | yeast fitness
1 | GUUCCGUCGGCGUAAUGGUAACGCGUCUUCCUCCUAAGGAGAAGACUGCGGGUUCCAGUCCCGUACGGAACG [U8C C29U G56C] | 0.538
2 | GUUCCGUCGGCGUAAUGGUAACGCGUCUUCCUCCGAAGGAGAAGACUGCGGGUUCGAGUCCCGUACGGAACG [U8C C29U U35G] | ≤ 0.5
3 | GUUCCGUCGGCGUAAUGGUAACGCGUCUCACUCCUAAGGAGAAGAGUGCGGGUACGAGUCCCGAACGAAACG [U8C C30A C46G U54A U64A G68A] | ≤ 0.5
4 | GUUCCGUCGGCGUAAUGGUAACGCGUCUCACUCCUAAGAAGAAGACAGCGGGUUCGAGUCCCCUACGGAACG [U8C C30A G39A U47A G63C] | ≤ 0.5
5 | GUUCCGUCGGCGUAAUGGUAACGCGUCUCACUCCUAAGGAGAAGACUACGGGUUCGAGUCCCGUACGGAACG [U8C C30A G48A] | 0.731
6 | GUUCCGUCGGCGUAAUGGUAACGCGUCUCGCUCCUAAGGAGAAGACUGCGGGUUCGAGUCCCGUACGGCACG [U8C C30G A69C] | ≤ 0.5
7 | GUUCCGUCGGCGUAAUGGUAACGCGUCUCGGUCCUAAGGAGAAGACUGCGGGUUCGAGUCCCGUCCGGAACG [U8C C30G C31G A65C] | 0.527
8 | GUUCCGUCGGCGUAAUGGUAACGCGUCUCGGUCCUAAGGAGAAGACUACGGGUUCGAGUCCCGUACGGAACG [U8C C30G C31G G48A] | ≤ 0.5
9 | GUUCCGUCGGCGUAAUGGUAACGCGUCUCGGUCCUAAGGAGAAGACUGCGGGUUCGAGUCCCGGAUGGAACG [U8C C30G C31G U64G C66U] | ≤ 0.5
10 | GUUCCGUCGGCGUAAUGGUAACGCGUCUCGCUGCUAAGGAGAAGACUGCGGGUUCGAGUCCCGUACGGAUCG [U8C C30G C33G A70U] | 0.571
11 | GUUCCGUCGGCGUAAUGGUAACGCGUCUCGCUCCUAAGGAGAAGACUGAGGGUUCGAGUCCCGUACAAAACG [U8C C30G C49A G67A G68A] | ≤ 0.5
12 | GUUCCGUCGGCGUAAUGGUAACGCGUCUCGCUCCUAAGGAGAAGACUGCGGGCUCGAGUAACGUAGGGAACG [U8C C30G U53C C60A C61A C66G] | ≤ 0.5
13 | GUUCCGUCGGCGUAAUGGUAACGCGUCUCUCUCCUAGGGAGAAGACUGCGGGUUCGAGUCCCGUACGGAACG [U8C C30U A37G] | ≤ 0.5
14 | GUUCCGUCGGCGUAAUGGUAACGCGUCUCUCUCCUAAGGAGAAGACUGCGGGUUCGGGUCCCGUACGGAACG [U8C C30U A57G] | 0.533
15 | GUUCCGUCGGCGUAAUGGUAACGCGUCUCUAUGCUAAGGAGGAGACUGCGGGUUCGAGUACCGUACGGAACG [U8C C30U C31A C33G A42G C60A] | ≤ 0.5
16 | GUUCCGUCGGCGUAAUGGUAACGCGUCUCUAUGCUAAGGAGAAGACUGCGGGUUCGAGUACCGUACGGAACG [U8C C30U C31A C33G C60A] | 0.586
17 | GUUCCGUCGGCGUAAUGGUAACGCGUCUCCAUCCUAAGGAGGAGACUGCGGGUUCGUGACCCGUACGGAACG [U8C C31A A42G A57U U59A] | ≤ 0.5
18 | GUUCCGUCGGCGUAAUGGUAACGCGUCUCCAUCCUAAGGAAAAGACUGCGGGUUCGAGUCCCGUACGGAACG [U8C C31A G41A] | ≤ 0.5
19 | GUUCCGUCGGCGUAAUGGUAACGCGUCUCCAUCCUAAGGAGAAGACUGCGGCUUCGAGUCCCGUUCGGAACG [U8C C31A G52C A65U] | ≤ 0.5

Row | Variant | yeast fitness
20 | GUUCCGUCGGCGUAAUGGUAACGCGUCUCCGUCCUAAGGAGAAGACUGCGGGUUCGAGUCCCGUACGGAACG [U8C C31G] | 0.81
21 | GUUCCGUCGGCGUAAUGGUAACGCGUCUCCGUCCUAAGGAGAAGACUACGGGUCCGAGUCCCGUACGGAACG [U8C C31G G48A U54C] | ≤ 0.5
22 | GUUCCGUCGGCGUAAUGGUAACGCGUCUCCGUCCUAAGGAGAAGACUGCAGGUUCGAGUCCCGUACGGAACG [U8C C31G G50A] | 0.615
23 | GUUCCGUCGGCGUAAUGGUAACGCGUCUCCGUCCUAAGGAGAAGACUGCCGGUUCCAGUCCCGUACGGAACG [U8C C31G G50C G56C] | ≤ 0.5
24 | GUUCCGUCGGCGUAAUGGUAACGCGUCUCCUUCCUAAGGAGAUGACUACGGGAUCGAGUCCCGUACGGAACG [U8C C31U A43U G48A U53A] | ≤ 0.5
25 | GUUCCGUCGGCGUAAUGGUAACGCGUCUCCUUCCUAAGGAGAAGACUGUGGGUUCGAGUCCCGUACGGAACG [U8C C31U C49U] | 0.689
26 | GUUCCGUCGGCGUAAUGGUAACGCGUCUCCUUCCUAAGGAGAAGACUGUGGGUCCGAGUCCCGUACGGAACG [U8C C31U C49U U54C] | ≤ 0.5
27 | GUUCCGUCGGCGUAAUGGUAACGCGUCUCCUUCCUAAGGAGAAGACUCCGGGUUAGAGUGCCGUACGGGACG [U8C C31U G48C C55A C60G A69G] | ≤ 0.5
28 | GUUCCGUCGGCGUAAUGGUAACGCGUCUCCCUGCUAAGGAGACGACUGCGGGUUCGAGUCCCGUACGGAACG [U8C C33G A43C] | ≤ 0.5
29 | GUUCCGUCGGCGUAAUGGUAACGCGUCUCCCUGCUAAGGAGACGACUGCGGGUUCGAGUCCCGUAAGGAACG [U8C C33G A43C C66A] | ≤ 0.5
30 | GUUCCGUCGGCGUAAUGGUAACGCGUCUCCCUGGUAAGGAGAAGAUUGCGGGUUCGAGUCCCGUACGGAACG [U8C C33G C34G C46U] | ≤ 0.5
31 | GUUCCGUCGGCGUAAUGGUAACGCGUCUCCCUCAUAAGGAGAAGCCUGCGGGUUCGAGUCCCGUACGGAACG [U8C C34A A45C] | ≤ 0.5
32 | GUUCCGUCGGCGUAAUGGUAACGCGUCUCCCUCUUAAGGAGAAGCCUGCGGGUUCGAGUCCCGUACGGCCCG [U8C C34U A45C A69C A70C] | ≤ 0.5
33 | GUUCCGUCGGCGUAAUGGUAACGCGUCUCCCUCUUAAGGAGAAGACUGCGGGUUAGAGUCCUGUACGGAACG [U8C C34U C55A C62U] | 0.619
34 | GUUCCGUCGGCGUAAUGGUAACGCGUCUCCCUCCUAAGGAGAAGAAUGCGGGUUCGAGUCCUGUACGGAACG [U8C C46A C62U] | 0.774
35 | GUUCCGUCGGCGUAAUGGUAACGCGUCUCCCUCCUAAGGAGAAGAGUGCGGGUUCGAGUCCCGUACGGAACG [U8C C46G] | 1.04
36 | GUUCCGUCGGCGUAAUGGUAACGCGUCUCCCUCCUAAGGAGAAGACUGAGGGUUCGAGUCCCGUACGGAACG [U8C C49A] | 0.704
37 | GUUCCGUCGGCGUAAUGGUAACGCGUCUCCCUCCUAAGGAGAAGACUGAGUGUUCGAGGCCAGUACGGAACG [U8C C49A G51U U59G C62A] | ≤ 0.5
38 | GUUCCGUCGGCGUAAUGGUAACGCGUCUCCCUCCUAAGGAGAAGACUGUGGGUUCGAGUCCCGUACGGAACG [U8C C49U] | 0.903
